The EternaBench riboswitch data

System: MS2 coat protein
Assay: apparent Kd, MS2 coat protein; higher = weaker binding; RNA-MaP array; FMN 200 µM where present
How it was run: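 The apparent Kd is reported as the median of filtered per-cluster binding-curve fits. To get these curves, designs transcribed by stalled E. coli RNA polymerase on Illumina sequencing-chip clusters were titrated with SNAP-549-labelled MS2 coat protein from 0.7 or 1.5 nM, doubling to 3 µM. Titrations were run without and then with constant ligand in 100 mM Tris-HCl pH 7.5, 80 mM KCl, 4 mM MgCl2, BSA, DTT, yeast tRNA and Tween-20, and green signal was normalised to red-channel RNA signal and control-cluster median Fmax.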

[1] = designed as: OFF switch for flavin mononucleotide, no ligand
[2] = ligand present: flavin mononucleotide, designed as: OFF switch for flavin mononucleotide
[3] = designed as: ON switch for flavin mononucleotide, no ligand
[4] = ligand present: flavin mononucleotide, designed as: ON switch for flavin mononucleotide

| Sequence | apparent Kd [1] [nM] | apparent Kd [2] [nM] | apparent Kd [3] [nM] | apparent Kd [4] [nM] |
| --- | --- | --- | --- | --- |
| GUAUCGUGAGGAUAUCAUGAUUGACUUUUAUUUUGUCAGCGUGAGAAGGCACAUGAGGAUCACCCAUGUGAUUA | 22.6 | 50.5 |  |  |
| GUCAAAACCAUACUGGUCGACGGUCAGGAUAUACAUGAGGAUCACCCAUGUGCUAUUGAUACUAUGUAGAAGGGACCCACCGCA | 16.2 | 30 |  |  |
| GUCACGAAUGUAGGAUAUCGAGUGGAAUACACUCGAGAAGGACAUGAGGAUCACCCAUGUACUAUGAAAGAUAAUAAACGUGAC | 14.9 | 19.5 |  |  |
| GUCACUAGAGGAUAUACAAUGGUAUAUGAUCCUAGAGACAUACAUGAGGAUCACCCAUGUAGAAGGCUAGUAAU | 81.7 | 46.6 |  |  |
| GUCAGCAAAUAAGGAUAUACAACACUGCUUCGGCAGUGUAUUAAGAUCACAUGAGGAUCACCCAUGUAGAAGGUAUAAGCUGAU | 6.98 | 24.5 |  |  |
| GUCAGCUCGUGAGGAUAUACAACACUGCUUCGGCAGAGUAUUAAGAUCACAUGAGGAUCACCCAUGUAGAAGGCACGAGCUGAU | 10.3 | 117 |  |  |
| GUCAGCUCGUGAGGAUAUACAACACUGCUUCGGCAGUGUAUUAAAAUAACAUGAGGAUCACCCAUGUAGAAGGCACGAGCUGAU | 5.14 | 6.62 |  |  |
| GUCAGCUCGUGAGGAUAUACAACACUGCUUCGGCAGUGUAUUAAGAUCACAUGAGGAUCACCCAUGUAGAAGGCACAAGCUGAU | 15.9 | 271 |  |  |
| GUCAGCUCGUGAGGAUAUACAACACUGCUUCGGCAGUGUAUUAAGAUCACAUGAGGAUCACCCAUGUAGAAGGCACGAGCCGAU | 14.3 | 271 |  |  |
| GUCAGCUCGUGAGGAUAUACAACACUGCUUCGGCAGUGUAUUAAGAUCACAUGAGGAUCACCCAUGUAGAAGGCACGAGCUCAU | 15.2 | 246 |  |  |
| GUCAGCUCGUGAGGAUAUACAACACUGCUUCGGCAGUGUAUUAAGAUUACAUGAGGAUCACCCAUGUAGAAGGCACGAGCUGAU | 5.01 | 6.95 |  |  |
| GUCAGCUCGUGAGGAUAUACAACACUGCUUCGGCAGUGUCUUAAGAUCACAUGAGGAUCACCCAUGUAGAAGGCACGAGCUGAU | 8.98 | 168 |  |  |
| GUCAGCUCGUGAGGAUAUACAUCACUGCUUCGGCAGUGUAUUAACAUCACAUGAGGAUCACCCAUGUAGAAGGCACGAGCUGAU | 16 | 22.7 |  |  |
| GUCAGCUCGUGAGGAUAUACAUGAUAGAUCGAUUAAUUAAUUAAUUUAACAUGAGGAUCACCCAUGUAGAAGGCACGAGCUGAC | 51.7 | 46.7 |  |  |
| GUCAGCUCGUGAGGAUAUACAUGAUAGAUCGAUUAAUUAAUUAAUUUAACAUGAGGAUCACCCAUGUAGAAGGUACGAGCUGAC | 52 | 66.3 |  |  |
| GUCAGCUCGUGAGGAUAUACAUGUGCUGGAAACAGCACUAAUUAAAUCACAUGAGGAUCACCCAUGUAGAAGGCACGAGCUGAU | 16.4 | 23.6 |  |  |
| GUCAGCUCGUGAGGAUAUACAUGUGCUGGAGACAGCACUAAUAGAAUCACAUGAGGAUCACCCAUGUAGAAGGCACGAGCUGAU | 17 | 41.2 |  |  |
| GUCAGCUCGUGAGGAUAUACAUGUGCUGGAGACAGCACUAUUAAAUUCACAUGAGGAUCACCCAUGUAGAAGGCACGAGCUGAU | 15.2 | 18.6 |  |  |
| GUCAGCUCGUGAGGAUAUACAUGUGCUGGAGACAGCAUUAUAUUUUUCACAUGAGGAUCACCCAUGUAGAAGGCACGAGCUGAU | 16.5 | 27.4 |  |  |
| GUCAGCUCGUGAGGAUAUACAUGUGCUGGAUACAGCACUAAAGAUUUCACAUGAGGAUCACCCAUGUAGAAGGCACGAGCUGAU | 16.9 | 38 |  |  |
| GUCAGCUCGUGAGGAUAUACAUGUGCUGGAUACAGCAUUAAAUUUUUCACAUGAGGAUCACCCAUGUAGAAGGCACGAGCUGAU | 19.2 | 49.6 |  |  |
| GUCAGCUCGUGAGGAUAUCCAACACUGCUUCGGCAGUGUAUUAAGAUCACAUGAGGAUCACCCAUGUAGAAGGCACGAGCUGAU | 6.48 | 7.55 |  |  |
| GUCAGUGUGGUAGGAUAUCGAAACGGUCAGUUACGAGAAGGGCUACAUGAGGAUCACCCAUGUAUCCAGGAUCGGCUUACAGUA | 6.16 | 6.27 |  |  |
| GUCAUACAUGAGGAUCACCCAUGUAAGGAUAUGCUAGCGGUCGGAAGACUGACUGCUAGCAGAAGGUACAUGAU | 67.1 | 92.5 |  |  |
| GUCAUACAUGAGGAUCACCCAUGUAAGGAUAUGCUAGCGGUCGGCUGACUGACUGCUAGCAGAAGGUACAUGAU | 64.1 | 90 |  |  |
| GUCAUUUAUGUAGGAUAUGCGAGGCGAGCCUGAGCAGAAGGACAUGAGGAUCACCCAUGUAUUGCGGUUUAUGUUCAGAUCGCU | 16.3 | 19 |  |  |
| GUCCGCUCGUGAGGAUAUACAACACUGCUUCGGCAGUGUAUUAAGAUCACAUGAGGAUCACCCAUGUAGAAGGCACGAGCUGAU | 13.7 | 289 |  |  |
| GUCCUACAUGAGGAUCACCCAUGUAAGGAUAUGCUAGCGGUCGGAUGACUGACUGCUAGCAGAAGGUACAUGAU | 15.2 | 24.9 |  |  |

| Sequence | apparent Kd [1] [nM] | apparent Kd [2] [nM] | apparent Kd [3] [nM] | apparent Kd [4] [nM] |
| --- | --- | --- | --- | --- |
| GUCCUACAUGAGGAUCACCCAUGUGAGGAUAUGGAUUCGCUGGCCGUAGCCAGUGGAUCCAGAAGGCGCAUGAU | 26.9 | 82.8 |  |  |
| GUCCUCAAGACAGGAUAUCCAUACAACGCGCUAGGAGAAGGGUCUACAUGAGGAUCACCCAUGUGAUUCUGAGAAUUUGGUGGG | 313 | 148 |  |  |
| GUCCUCAGCGAGGAUAUCGGGCGGGUUUUUGUUUGAGAAGGCGUGACAUGAGGAUCACCCAUGUGGCGCGUGGG | 51.2 | 82.3 |  |  |
| GUCGAGUGAGGAUAUGGUGAGUAGUGCCAGAGCGCUGCUCACCAGAAGGCACAUGAGGAUCACCCAUGUAUAGC | 16.8 | 29.9 |  |  |
| GUCGGAAACGACAAAAGUAGCAUAGGAGAAGGCAUGUCAAAGACAUGAGGAUCACCCAUGUAGCAUGAGGAUAUCCUAUGCUAC |  |  | 5.24 | 4.97 |
| GUCGGAAACGACAAAAGUAUGGAUCCAGAAGGCAUGACACAUGAGGAUCACCCAUGUCUAAGACAUGAGGAUAUGGAUCCAUAC |  |  | 5.24 | 3.67 |
| GUCGGAAACGACAAGUAGCAAUCGGAGGAUAUUCAUGAAAACAUGAGGAUCACCCAUGUAAAUUGGGAGAAGGCCGAUUGCUAC |  |  | 91.6 | 8.48 |
| GUCGGAAACGACAAUGAUAGGACUGAGGAUAUACAUAAGUUUGUCCAUACAUGAGGAUCACCCAUGUAGAAGGCAGUCCUAUCU | 6.33 | 15.9 |  |  |
| GUCGGAAACGACAAUGAUAGGACUGAGGAUAUACGUAAUAUUAUCCAUACAUGAGGAUCACCCAUGUAGAAGGCAGUCCUAUCU | 5.85 | 6.02 |  |  |
| GUCGUGUGAGGAUAUGAUUAAUAGACGGGAUUGCGACUGCAUCAGAAGGCACAUGAGGAUCACCCAUGUAUGAA | 19.4 | 63.5 |  |  |
| GUCUCAGCUGAGGAUAUAUUCUCCCUUGAGGGAAUAGAAGGCAGUACAUGAGGAUCACCCAUGUGGUUCGUUUG | 122 | 327 |  |  |
| GUCUCCGCUCGAGGAUAUAGCUGCAUGUAGUGUCCUGAGGCACAUGAGGAUCACCCAUGUGUAGGCUAGAAGGCGACGGACACU |  | 29.2 |  |  |
| GUGAAACAUGAGGAUCACCCAUGUGAGGAUAUGUUUUAGUACUGCUGACAGUACAUCUAUAGAAGGCACAAUGG | 34.8 | 54.8 |  |  |
| GUGAACAUGAGGAUCACCCAUGUAGCUCACUGCCAGUGGCUACAGGAUAUAGCACCUCGAGGGUGCUAGAAGGGUGGCCUAGAA |  |  | 62.9 | 16.8 |
| GUGAGGUAAGGAUAUAGGAGAAAAGAUAAGGUAUGAGAGUUCUAGAAGGUACAUGAGGAUCACCCAUGUUAGGG | 224 | 193 |  |  |
| GUGAGGUCAGGAUAUGCAUGGCGGGACUUGCGUCGUGGCGUGGAGAAGGGACAUGAGGAUCACCCAUGUGGAGA | 73 | 63.1 |  |  |
| GUGCAAUGAGGAUAUACGUAGGUGAAAAUCUGUGUGCUCCUACAUGAGGAUCACCCAUGUAGAAGGCAUGUCAC | 17.1 | 28.2 |  |  |
| GUGCACACUCGAGGAUAUCGGAGUUUUCUUCUUUGAGAAGGCGAUUCGUGCCGUGUUAUUUUGGACAUGAGGAUCACCCAUGUG |  |  | 66 | 36.8 |
| GUGCCUAACUAGAAGGCAGUAUGCAAAGCAUUCUGAGGAUAUGGGUUCCGGAAACGGACAUGAGGAUCACCCAUGUGGCACAAA |  |  | 312 | 20.3 |
| GUGCCUUGGGAGAAGGCCCAAUGCAAAGCAUCGGGAGGAUAUUCAUAUAAUAAAUAAACAUGAGGAUCACCCAUGUGGCACAAA |  |  | 447 | 33 |
| GUGCCUUGGGAGAAGGCCGAUAGCAAAGCUAUCGGAGGAUAUUCAUACCGGAAACGGACAUGAGGAUCACCCAUGUGGCACAAA |  |  | 1280 | 51.7 |
| GUGCGCGGCUAGGAUAUUGUGGGUUUUUGUCUGCGAGAAGGUGCCACAUGAGGAUCACCCAUGUGGUGUUGCUC | 24.1 | 30 |  |  |
| GUGCGGAACCUAGGAUAUCCGACAUGGACAGGUGGUAAGUCUCCCACAUGAGGAUCACCCAUGUAGGAGAAGGAGGAUCACGGG | 6.84 | 7.39 |  |  |
| GUGCGGUAGGAGAAGGACGGAGGCUUCUUUUCAUACAUGAGGAUCACCCAUGUAGGAUAUCCUACCUCACGCGGCCUCCUUCUG | 4.77 | 4.99 |  |  |
| GUGCGGUGAGGAUAUACGUAGGUGAAAAUCUGUGUGUUCCUACAUGAGGAUCACCCAUGUAGAAGGCAUGUCAC | 53.5 | 143 |  |  |
| GUGCGUGGCUAGGAUAUUGUGGAGUUUAGUCAGCGAGAAGGAGCCACAUGAGGAUCACCCAUGUGGUGUAGCUC | 17.2 | 94.5 |  |  |
| GUGCUUUGGGAGAAGGCCGAUAGCAAAGCUAUCGGAGGAUAUUCAUACCGGAAACGGACAUGAGGAUCACCCAUGUGGCACAAA |  |  | 1430 | 44.5 |
